Calls of active or inactive are those of the source. The rule behind the calls is not given here.
Key:
[1] = Resistance ratio of EC50 for antiviral activity against HCV J6/JFH/JC1 harboring D168V mutant infected in human Huh7.5 cells to EC50 for antiviral activity against wild-type HCV J6/JFH/JC1 infected in human Huh7.5 cells; type: functional
Hepatitis C virus [2] = experiment: Antiviral activity against wild-type HCV J6/JFH/JC1 infected in human Huh7.5 cells assessed as inhibition of viral replication measured after 72 hrs by qRT-PCR analysis; type: functional, organism-based, Hepacivirus hominis; settings: J6/JFH/JC1, Huh7.5, 72 h
Outline: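 Huh7.5 cells seeded at 3 × 10^4/cm2 and incubated 24 h. Infected with wild-type HCVcc stock (45 IU/cell) with compound or solvent control added at the same time. After 72 h, intracellular RNA measured by one-step qRT-PCR and core protein by Western blot. EC50 by Reed & Muench method, mean ± SD from three independent experiments.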

Hepatitis C virus [3] = experiment: Antiviral activity against HCV J6/JFH/JC1 harboring D168V mutant infected in human Huh7.5 cells assessed as inhibition of viral replication measured after 72 hrs by qRT-PCR analysis; type: functional, organism-based, Hepacivirus hominis; settings: J6/JFH/JC1, Huh7.5, 72 h
[4] = Cytotoxicity against human Huh7.5 cells assessed as reduction in cell viability incubated for 72 hrs by MTT assay; type: cell-based
Outline: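 Huh7.5 cells seeded at 3 × 10^4/cm2, grown 24 h, then exposed to compound for 72 h. Viability read by MTT assay. CC50 by Reed & Muench method, mean ± SD from three independent experiments.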

[5] = Antiviral activity against HCV subtype 2a J6/JFH/JC1 infected in human Huh7.5 cells assessed as reduction in viral RNA levels measured after 72 hrs by qRT-PCR analysis; settings: Hepatitis C virus, J6/JFH/JC1, Huh7.5, 72 h
[6] = Selectivity index, ratio of CC50 for cytotoxicity against human Huh7.5 cells assessed as reduction in cell viability incubated for 72 hrs by MTT assay to EC50 for antiviral activity against HCV genotype 2a J6/JFH/JC1 infected in human Huh7.5 cells assessed as reduction in viral RNA levels measured after 72 hrs by qRT-PCR analysis; type: toxicity, cell-based; settings: read-out: Ratio CC50/EC50
[7] = molecular target: T1, Chondroitin sulfate N-acetylgalactosaminyltransferase 1 (Homo sapiens) (UniProt Q8TDX6); experiment: Destabilization of CSGalNacT-1 in human Huh7.5 cells assessed as down regulation of CSGalNacT-1 protein levels measured after 72 hrs by Western blot analysis; type: cell-based; settings: dose 0.2-25 µM
T1 sequence (whole entry): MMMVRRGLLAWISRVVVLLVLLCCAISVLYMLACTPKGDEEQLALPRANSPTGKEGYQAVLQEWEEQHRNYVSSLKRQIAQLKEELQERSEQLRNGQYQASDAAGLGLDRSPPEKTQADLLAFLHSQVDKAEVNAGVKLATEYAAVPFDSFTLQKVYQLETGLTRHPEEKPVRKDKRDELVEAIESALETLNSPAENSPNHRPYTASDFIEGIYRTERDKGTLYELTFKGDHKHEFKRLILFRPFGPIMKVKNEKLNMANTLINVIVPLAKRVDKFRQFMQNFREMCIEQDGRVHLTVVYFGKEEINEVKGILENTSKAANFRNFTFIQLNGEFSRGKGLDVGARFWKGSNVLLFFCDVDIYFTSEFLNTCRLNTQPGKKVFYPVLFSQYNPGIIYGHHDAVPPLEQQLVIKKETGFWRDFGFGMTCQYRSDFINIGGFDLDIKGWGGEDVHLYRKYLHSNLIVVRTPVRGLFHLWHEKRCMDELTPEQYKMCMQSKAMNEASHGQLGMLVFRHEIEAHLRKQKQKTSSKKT

Hepatitis C virus [8] = experiment: Antiviral activity against HCV J6/JFH/JC1 harboring S282T mutant infected in human Huh7.5 cells assessed as inhibition of viral replication measured after 72 hrs by qRT-PCR analysis; type: functional, organism-based, Hepacivirus hominis; settings: J6/JFH/JC1, Huh7.5, 72 h
Hepatitis C virus [9] = experiment: Antiviral activity against HCV subgenomic replicon harboring I377-3'del.S infected in human GS4.3 cells assessed as inhibition of viral replication at 6.25 to 25 uM after 72 hrs by qRT-PCR analysis; type: functional, organism-based; settings: Hepacivirus hominis, dose 6.25-25 µM
Outline: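 GS4.3 cells (Huh7 carrying HCV subgenomic replicon I377-3′del.S) seeded at 3 × 10^4/cm2, after 24 h treated with compound or solvent control. After 72 h intracellular RNA extracted and replicon RNA measured by qRT-PCR. Cytotoxicity checked by MTT at 72 h.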

Hepatitis C virus [10] = experiment: Antiviral activity against HCV J6/JFH/JC1 harboring A156T mutant infected in human Huh7.5 cells assessed as inhibition of viral replication measured after 72 hrs by qRT-PCR analysis; type: functional, organism-based, Hepacivirus hominis; settings: J6/JFH/JC1, Huh7.5, 72 h
[11] = Inhibition of NS5A in HCV genotype 1b infected in HuH7.5Lcu-Neo cells assessed as reduction in viral replication by luciferase reporter gene assay; type: cell-based, Hepatitis C virus subtype 1b; settings: Hepatitis C virus

| Compound | CC50 at 72 h [4] | EC50 [5] | selectivity ratio at 72 h [6] | other results |
| --- | --- | --- | --- | --- |
| COc1ccc2c(O[C@@H]3C[C@H]4C(=O)N[C@]5(C(=O)NS(=O)(=O)C6CC6)C[C@H]5/C=C\CCCCN(C)C(=O)[C@@H]4C3)cc(-c3nc(C(C)C)cs3)nc2c1C |  |  |  | Ratio EC50 [1]: 23.3; EC50 (Hepatitis C virus [2]): 40 nM; EC50 (Hepatitis C virus [3]): 0.93 µM |
| COC(=O)N[C@H](C(=O)N1CCC[C@H]1c1ncc(-c2ccc(-c3ccc(-c4cnc([C@@H]5CCCN5C(=O)[C@@H](NC(=O)OC)C(C)C)[nH]4)cc3)cc2)[nH]1)C(C)C |  |  |  | EC50 (Hepatitis C virus [2]): 0.0177 nM |
| COc1cc(/C=C/C=C/c2ccccc2)c(C(=O)O)c(O)c1CC=C(C)C | 96.9 µM | 13.4 µM | 7 |  |
| COc1cc(CCc2ccccc2)c(C(=O)O)c(O)c1CC=C(C)C [AMORFRUTIN A] | 59.4 µM | 1.68 µM | 35 |  |
| COc1cc(/C=C/c2ccc(F)cc2)c(C(=O)O)c(O)c1CC=C(C)C | 69.2 µM | 1.49 µM | 46 |  |
| COC(=O)c1c(O)cc(OC)cc1/C=C/c1ccccc1 |  |  |  | Activity [7]: Dose-dependent effect |
| COc1cc(/C=C(\C)c2ccccc2)c(C(=O)O)c(O)c1CC=C(C)C | 76.8 µM | 1.7 µM | 45 |  |
| COC(=O)c1c(CCc2ccccc2)cc(OC)c(CC=C(C)C)c1O | 122 µM | 16.1 µM | 8 |  |
| COc1cc(/C=C/c2cccs2)c(C(=O)O)c(O)c1CC=C(C)C | 83 µM | 3.7 µM | 22 |  |
| CC(C)OC(=O)[C@H](C)N[P@](=O)(OC[C@H]1O[C@@H](n2ccc(=O)[nH]c2=O)[C@](C)(F)[C@@H]1O)Oc1ccccc1 [SOFOSBUVIR] |  |  |  | EC50 (Hepatitis C virus [8]): 0.29 µM |
| CCC[C@H](NC(=O)[C@@H]1[C@H]2CCC[C@H]2CN1C(=O)[C@@H](NC(=O)[C@@H](NC(=O)c1cnccn1)C1CCCCC1)C(C)(C)C)C(=O)C(=O)NC1CC1 | 44.9 µM | 0.008 µM | 5700 | Activity (Hepatitis C virus [9]): Active; EC50 (Hepatitis C virus [2]): 20 nM; EC50 (Hepatitis C virus [10]): 0.62 µM |
| COc1cc(/C=C/c2ccccc2Cl)c(C(=O)O)c(O)c1CC=C(C)C | 39.5 µM | 1.03 µM | 39 |  |
| COc1cc(/C=C/c2ccc(C)cc2)c(C(=O)O)c(O)c1CC=C(C)C | 82.9 µM | 6.54 µM | 13 |  |
| CC/C=C/c1cc(OC)c(CC=C(C)C)c(O)c1C(=O)OC | 89.3 µM | 24.8 µM | 4 |  |
| COc1cc(/C=C/c2ccc(O)cc2)c(C(=O)O)c(O)c1CC=C(C)C | 16.1 µM | 0.33 µM | 49 |  |
| COc1cc(/C=C/c2ccccc2C)c(C(=O)O)c(O)c1CC=C(C)C | 55.3 µM | 5.92 µM | 9 |  |
| CC/C=C/c1cc(OC)c(CC=C(C)C)c(O)c1C(=O)O | 72.9 µM | 1.02 µM | 71 |  |
| COC(=O)c1c(/C=C/c2ccccc2)cc(OC)c(CC=C(C)C)c1O | > 200 µM | 4.87 µM | > 41 |  |
| CCOC(=O)c1c(/C=C/c2ccccc2)cc(OC)c(CC=C(C)C)c1O | 195 µM | 4.13 µM | 47 |  |
| COc1cc(/C=C/c2cccc(C)c2)c(C(=O)O)c(O)c1CC=C(C)C | 82.5 µM | 1.95 µM | 42 |  |
| C/C=C/C[C@@H](C)[C@@H](O)[C@H]1C(=O)N[C@@H](CC)C(=O)N(C)[C@H](C)C(=O)N(CC)[C@@H](C(C)C)C(=O)N[C@@H](C(C)C)C(=O)N(C)[C@@H](CC(C)C)C(=O)N[C@@H](C)C(=O)N[C@H](C)C(=O)N(C)[C@@H](CC(C)C)C(=O)N(C)[C@@H](CC(C)C)C(=O)N(C)[C@@H](C(C)C)C(=O)N1C [ALISPORIVIR] |  |  |  | EC50 [11]: 0.0158 µM |
| COc1cc(/C=C/c2ccccc2)cc(O)c1CC=C(C)C | 21.4 µM | 12 µM | 1.8 |  |
| COC(=O)c1c(/C=C(\C)c2ccccc2)cc(OC)c(CC=C(C)C)c1O | 102 µM | 2.89 µM | 35 |  |
